Experimental data of several laboratories.
Lines come from different studies, so protocols differ.
PIK3CA: Phosphatidylinositol 4,5-bisphosphate 3-kinase catalytic subunit alpha isoform (PIK3CA, Homo sapiens, UniProt P42336)
PIK3CA E545A: Phosphatidylinositol 4,5-bisphosphate 3-kinase catalytic subunit alpha isoform (PIK3CA, Homo sapiens, UniProt P42336, E545A)
PIK3CA E542K: Phosphatidylinositol 4,5-bisphosphate 3-kinase catalytic subunit alpha isoform (PIK3CA, Homo sapiens, UniProt P42336, E542K)
PIK3CA I800L: Phosphatidylinositol 4,5-bisphosphate 3-kinase catalytic subunit alpha isoform (PIK3CA, Homo sapiens, UniProt P42336, I800L)
PIK3CA C420R: Phosphatidylinositol 4,5-bisphosphate 3-kinase catalytic subunit alpha isoform (PIK3CA, Homo sapiens, UniProt P42336, C420R)
PIK3CA E545K: Phosphatidylinositol 4,5-bisphosphate 3-kinase catalytic subunit alpha isoform (PIK3CA, Homo sapiens, UniProt P42336, E545K)
PIK3CA M1043I: Phosphatidylinositol 4,5-bisphosphate 3-kinase catalytic subunit alpha isoform (PIK3CA, Homo sapiens, UniProt P42336, M1043I)

| Structure (SMILES) | target | read-out | action | technique | tested at | quantity | value |
| --- | --- | --- | --- | --- | --- | --- | --- |
| COc1cccc2c(NCc3ccccc3)nc(-n3c(N)nc4ccccc43)nc12 | PIK3CA | target engagement in cells | inhibitor | chemoproteomics | 20 mM | inhibition | 5.6% |
| CC(C)=CC(=O)CCCC(=O)N1CCN(c2nc(-c3cnc(N)nc3C(F)F)nc(N3CCOCC3)n2)CC1 | PIK3CA | ligand displacement |  | TR-FRET |  | kinact/KI | 3210 M⁻¹ s⁻¹ |
| C[C@@H]1CCN(c2nccc(-c3cnn4ncccc34)n2)C1 | PIK3CA E545A | binding |  |  | 1 µM | remaining binding | 88% |
| CC(C)CCn1c(SCC(=O)Nc2ccccc2C(F)(F)F)nc2nccnc2c1=O | PIK3CA | enzyme activity | inhibitor |  | 10 µM | inhibition | < 20% |
| CC(=O)Oc1ccc(-c2coc3c4c(c(CC=C(C)C)c(OC(C)=O)c3c2=O)OC(C)(C)C=C4)cc1OC(C)=O | PIK3CA E542K | enzyme activity | inhibitor | ADP detection | 10 µM | remaining activity | 46.1% |
| O=c1nc(-c2ccccn2)sc2ccccc12 | PIK3CA E542K | cell-free assay |  | competition with immobilised ligand | 1 µM | remaining binding | 89% |
| Cc1cnn2ncc(-c3ccnc(N(C)C)n3)c2c1 | PIK3CA I800L | binding |  |  | 1 µM | remaining binding | 100% |
| Cc1ccc(C(=O)NCc2ccsc2)cc1C#Cc1cn(C(C)C)c2ncnc(N)c12 | Phosphatidylinositol 4,5-bisphosphate 3-kinase catalytic subunit alpha isoform, with p85 (PIK3CA, Homo sapiens, UniProt P42336) | enzyme activity | inhibitor |  | 1 µM | activity vs control | 97% |
| CCCOc1ccc([C@@H]2[C@@H](C(=O)O)[C@H](c3ccc4c(c3)OCO4)CN2CC(=O)Nc2c(CC)cccc2CC)cc1 | PIK3CA E545A | cell-free assay |  | competition with immobilised ligand | 1 µM | remaining binding | 92% |
| C=CC(=O)N(C)CCCCC(=O)N1CCN(c2nc(-c3cnc(N)nc3C(F)F)nc(N3CCOCC3)n2)CC1 | PIK3CA | ligand displacement |  | TR-FRET |  | kinact | 0.000127 s⁻¹ |
| c1cnn2ncc(-c3ccnc(N4CCC45COC5)n3)c2c1 | PIK3CA C420R | binding |  |  | 1 µM | remaining binding | 71% |
| C/C=C/C(=O)CCCCCC(=O)N1CCN(c2nc(-c3cnc(N)nc3C(F)F)nc(N3CCOCC3)n2)CC1 | PIK3CA | cell-free assay |  | TR-FRET |  | kinact | 0.0153 s⁻¹ |
| NS(=O)(=O)c1cc(NC(=O)Cc2ccccc2)ccc1Oc1cccc(Cl)c1 | PIK3CA E545A | cell-free assay |  | competition with immobilised ligand | 1 µM | remaining binding | 69% |
| Cc1ccc(C(=O)Nc2ccc(CN3CCN(C)CC3)c(C(F)(F)F)c2)cc1C#Cc1cnc2cccnn12 | PIK3CA E545K | enzyme activity | inhibitor |  | 23.5 nM | remaining activity | 88% |
| Cn1nc(C(F)(F)F)cc1-c1cnc(N2CCc3cc(S(=O)(=O)Nc4c(F)cc(Cl)cc4F)cc(N4CCCC4=O)c32)nc1 | Phosphatidylinositol 4,5-bisphosphate 3-kinase catalytic subunit alpha isoform (PIK3CA, Homo sapiens, UniProt P42336, H1047L) | cell-free assay |  | competition with immobilised ligand | 1 µM | remaining binding | 94% |
| CN(C)c1nccc(-c2cnc3ncccn23)n1 | PIK3CA C420R | binding |  |  | 1 µM | remaining binding | 58% |
| COc1cc(-c2cn(C3CCc4ccccc4N(CC(F)(F)F)C3=O)nn2)ccc1-n1ccc(C)n1 (centres unmarked) | PIK3CA E542K | cell-free assay |  | competition with immobilised ligand | 1 µM | remaining binding | 82% |
| F[C@@H]1CCN(c2nccc(-c3cnn4ncccc34)n2)C1 | PIK3CA M1043I | binding |  |  | 1 µM | remaining binding | 100% |
| CN(C)c1ncnc(-c2ccc3nc(Nc4cc(CN5CCN(C(=O)CC(F)(F)F)CC5)ccn4)[nH]c3c2)c1Cl | PIK3CA E545K | cell-free assay |  | competition with immobilised ligand | 1 µM | remaining binding | 76% |
| N[C@@H]1CCN(c2nccc(-c3cnn4ncccc34)n2)C1 | PIK3CA E542K | binding |  |  | 1 µM | remaining binding | 80% |
| C=CC(=O)N1CCC(C(=O)N(C)CCCC(=O)N2CCN(c3nc(-c4cnc(N)nc4C(F)F)nc(N4CCOCC4)n3)CC2)CC1 | PIK3CA | cell-free assay |  | TR-FRET |  | kinact | 0.000406 s⁻¹ |
| Nc1ncnc2occ(-c3ccc(NC(=O)Nc4cc(C(F)(F)F)ccc4F)cc3)c12 | PIK3CA M1043I | cell-free assay | inhibitor |  | 20 µM | remaining signal | 100% |
| Cc1c[nH]c2nccc(Oc3c(F)cc(Nc4cc(Cl)nc(N)n4)cc3F)c12 | Phosphatidylinositol 4,5-bisphosphate 3-kinase catalytic subunit alpha isoform (PIK3CA, Homo sapiens, UniProt P42336, H1047Y) | cell-free assay |  | competition with immobilised ligand | 0.1 µM | remaining binding | 83% |
| C=CC(=O)NCCCCC(=O)N1CCN(c2nc(-c3cnc(N)nc3C(F)F)nc(N3CCOCC3)n2)CC1 | PIK3CA | cell-free assay |  | TR-FRET |  | kinact/KI | 16400 M⁻¹ s⁻¹ |
| NS(=O)(=O)c1cc(NC(=O)C2(c3ccccc3Cl)CC2)ccc1Oc1cccc(Cl)c1 | PIK3CA I800L | cell-free assay |  | competition with immobilised ligand | 1 µM | remaining binding | 100% |
| O=S(=O)(Nc1cc(Sc2ncn[nH]2)c(O)c2ccccc12)c1ccc(-c2ccccc2)cc1 | PIK3CA | enzyme activity | inhibitor |  | 1 µM | remaining activity | ≥ 75% |
